Measured values reported in publication PMC12391519 (Scientific Reports, 2025).

Legend:
[1] = Total serum TEIC trough concentration by HPLC in patients on TEIC therapy; type: in vivo, human
Summary of the method: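 Trough serum was drawn before dosing (days 3–4 of loading, day 7 onward of maintenance), centrifuged 1,800 g for 15 min at 25 °C and stored at –30 °C. It got primidone internal standard, acetonitrile deproteinisation and 0.1 M HCl/chloroform cleanup. HPLC-UV ran at 215 nm on a C18 column at 35 °C with a 10 mM phosphate pH 3.0/acetonitrile gradient at 1.0 mL/min. Calibrators were in commercial human serum; groups were compared by Mann–Whitney U.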

[2] = Free serum TEIC trough concentration by ultrafiltration followed by HPLC; type: in vivo, human
Summary of the method: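 Trough serum (1 mL) was ultrafiltered through a 30 kDa cutoff filter. The filtrate got primidone internal standard, acetonitrile deproteinisation and 0.1 M HCl/chloroform cleanup, then C18 HPLC-UV at 215 nm; calibrators were in ultrafiltered human serum. Response was […] CRP decrease plus ≥0.3 °C fever reduction for two consecutive days within 96 h. Adverse events were renal or hepatic dysfunction. Groups were compared by Mann–Whitney U.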

[3] = tested on: serum albumin; assay: Free TEIC percentage; type: in vitro ADME, human; conditions: patient serum, HPLC-UV
Summary of the method: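 Free percentage is free/total trough TEIC, both measured by HPLC-UV at 215 nm; free drug was taken after 30 kDa ultrafiltration of serum. Samples were drawn before dosing on days 3–4 (loading: five doses, median 13 mg/kg every 12 h) or from day 7 (maintenance: median 7.8 mg/kg once daily). Relation to albumin was assessed by Spearman rank correlation.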

[4] = Adverse events during TEIC therapy; type: in vivo, human; conditions: ROC analysis, n = 41
Summary of the method: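 Renal dysfunction was a serum creatinine rise of ≥0.3 mg/dL within 48 h, or ≥1.5-times baseline within seven days, of TEIC administration. Hepatic dysfunction was AST or ALT outside the normal limit of ≤30 IU/L (CTCAE v5.0). ROC analysis used measured free trough TEIC (ultrafiltration, HPLC-UV). The cutoff was the point where sensitivity and specificity, plotted against free concentration, gave the best result.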

[5] = tested on: albumin; conditions: cited from earlier work
[6] = cited from earlier work

## Teicoplanin
[1]; loading dose period (days 3–4, median dose 13 mg/kg every 12 h), serum, HPLC-UV
  Trough total concentration, loading dose period, median: 24.3 µg/mL
[1]; maintenance dose period (day 7 onward, median dose 7.8 mg/kg once daily), serum, HPLC-UV
  Trough total concentration, maintenance dose period, median: 26.2 µg/mL
[1]; n = 7
  Total serum TEIC concentration, patients with adverse events, median: 36.1 µg/mL
  Total serum TEIC concentration, patients without effective response, median: 21.1 µg/mL
[1]; n = 17
  Total serum TEIC concentration, patients with effective response, median: 24.8 µg/mL
[1]; n = 34
  Total serum TEIC concentration, patients without adverse events, median: 30.1 µg/mL
[2]; another patient, total serum TEIC < 40 μg/mL, adverse events noted
  Free serum TEIC concentration, single patient with adverse events: 6.31 µg/mL
[2]; loading dose period, ultrafiltration 30 kDa, HPLC-UV, median
  Trough free concentration, loading dose period, median: 1.50 µg/mL
[2]; maintenance dose period, ultrafiltration 30 kDa, HPLC-UV, median
  Trough free concentration, maintenance dose period, median: 1.65 µg/mL
[2]; n = 7, median
  Free serum TEIC concentration, patients with adverse events, median: 2.60 µg/mL
  Free serum TEIC concentration, patients without effective response, median: 1.26 µg/mL
[2]; n = 17, median
  Free serum TEIC concentration, patients with effective response, median: 1.50 µg/mL
[2]; n = 34, median
  Free serum TEIC concentration, patients without adverse events, median: 1.35 µg/mL
[2]; one of the 17 patients who showed efficacy, total serum TEIC < 15 µg/mL
  Free serum TEIC concentration, single patient with efficacy: 1.67 µg/mL
[2]; one patient, total serum TEIC > 40 μg/mL
  Free serum TEIC concentration, single patient with high total concentration: 1.78 µg/mL
[3]; all samples, ultrafiltration 30 kDa, free/total
  Free teicoplanin percentage, median: 6.3%
[3]; loading dose period, ultrafiltration
  Free teicoplanin percentage, loading dose period, median: 6.2%
[3]; maintenance dose period, ultrafiltration
  Free teicoplanin percentage, maintenance dose period, median: 6.3%
[4]
  Cutoff value of free serum TEIC concentration for occurrence of adverse events: 2.07 µg/mL
[5]; analysis of Yano et al.
  nKa (binding sites per albumin molecule × association constant): 1.78 (g/dL)^−1
[5]
  Protein-binding rate used by Byrne et al.: 90–95%
[5]; in humans, serum albumin
  Protein-binding rate: ≥ 90%
[6]; Sugiyama et al.
  Cutoff of mean free serum TEIC concentration associated with renal dysfunction: 4.2 µg/mL
[6]
  Effective total serum TEIC trough concentrations in clinical settings: 15 to 40 µg/mL
  Effective total serum TEIC trough concentrations, complicated infections: 20 to 40 µg/mL
  Effective total serum TEIC trough concentrations, uncomplicated infections: 15 to 30 µg/mL
  TEIC concentration causing renal dysfunction: > 60 µg/mL
